Assay results taken from ChEMBL document CHEMBL1131640, “L-carnitine esters as "soft", broad-spectrum antimicrobial amphiphiles” (J Med Chem, 1998).

Legend:
Format in all cases: functional
Escherichia coli = test: Minimal inhibitory concentration against Escherichia coli
How it was run: (§1)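 Microtiter broth dilution MIC assay. Strains: S. aureus, S. faecalis, E. coli, P. vulgaris and C. albicans were wild-type clinical isolates; S. cerevisiae ATCC 7752, A. fumigatus ATCC 28212, A. niger ATCC 16404 and M. mucedo ATCC 7941.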

Saccharomyces cerevisiae = test: Minimal inhibitory concentration against Saccharomyces cerevisiae; how it was run: as §1
Staphylococcus aureus = test: Minimal inhibitory concentration against Staphylococcus aureus; how it was run: as §1
Aspergillus fumigatus = test: Minimal inhibitory concentration against Aspergillus fumigatus; how it was run: as §1
Proteus vulgaris = test: Minimal inhibitory concentration against Proteus vulgaris; how it was run: as §1
Mucor mucedo = test: Minimal inhibitory concentration against Mucor mucedo; how it was run: as §1
Aspergillus niger = test: Minimal inhibitory concentration against Aspergillus niger; how it was run: as §1
Enterococcus faecalis = test: Minimal inhibitory concentration against Streptococcus faecalis; how it was run: as §1
Candida albicans = test: Minimal inhibitory concentration against Candida albicans; how it was run: as §1

In the case of C=CCCCCCCCCCOC(=O)C[C@H](C[N+](C)(C)C)OC(=O)CC(C)C.[Cl-], the MIC (Escherichia coli) is reported as 25 µg/mL, the MIC (Saccharomyces cerevisiae) is reported as 6.25 µg/mL and the MIC (Staphylococcus aureus) is reported as 12.5 µg/mL. It also gave an MIC (Aspergillus fumigatus) of 12.5 µg/mL, an MIC (Proteus vulgaris) of 50 µg/mL and an MIC (Mucor mucedo) of 12.5 µg/mL. The MIC (Aspergillus niger) was 6.25 µg/mL, the MIC (Enterococcus faecalis) was 3.12 µg/mL and the MIC (Candida albicans) was 6.25 µg/mL.
CCCCCCCCCCCC(=O)O[C@H](CC(=O)OCCC(F)(F)C(F)(F)C(F)(F)C(F)(F)C(F)(F)C(F)(F)F)C[N+](C)(C)C.[Cl-] was tested, and the MIC (Escherichia coli) was > 100 µg/mL, the MIC (Saccharomyces cerevisiae) was > 100 µg/mL and the MIC (Staphylococcus aureus) was > 100 µg/mL. For the same compound, the MIC (Aspergillus fumigatus) was > 100 µg/mL, the MIC (Proteus vulgaris) was > 100 µg/mL and the MIC (Mucor mucedo) was > 100 µg/mL. For the same compound, the MIC (Aspergillus niger) was > 100 µg/mL, the MIC (Enterococcus faecalis) was > 100 µg/mL and the MIC (Candida albicans) was > 100 µg/mL.
With CCCCCCCOC(=O)C[C@H](C[N+](C)(C)C)OC(=O)CCOc1ccccc1.[Cl-] the MIC (Escherichia coli) was > 100 µg/mL, the MIC (Saccharomyces cerevisiae) was > 100 µg/mL and the MIC (Staphylococcus aureus) was > 100 µg/mL. For the same compound, the MIC (Aspergillus fumigatus) was > 100 µg/mL, the MIC (Proteus vulgaris) was > 100 µg/mL and the MIC (Mucor mucedo) was > 100 µg/mL. The MIC (Aspergillus niger) was > 100 µg/mL, the MIC (Enterococcus faecalis) was > 100 µg/mL and the MIC (Candida albicans) was > 100 µg/mL.
With CCCCCCCCCCOC(=O)C[C@H](C[N+](C)(C)C)OC(=O)CCCCCC.[Cl-] the MIC (Escherichia coli) was 25 µg/mL, the MIC (Saccharomyces cerevisiae) was 3.12 µg/mL and the MIC (Staphylococcus aureus) was 3.12 µg/mL. For the same compound, the MIC (Aspergillus fumigatus) was 25 µg/mL, the MIC (Proteus vulgaris) was 50 µg/mL and the MIC (Mucor mucedo) was 50 µg/mL. It also gave an MIC (Aspergillus niger) of 25 µg/mL, an MIC (Enterococcus faecalis) of 3.12 µg/mL and an MIC (Candida albicans) of 3.12 µg/mL.
In the case of CCCCCCCCCCCCCOC(=O)C[C@H](C[N+](C)(C)C)OC(=O)C(C)CCCC.[Cl-] (stereo partly drawn), the MIC (Escherichia coli) is reported as > 100 µg/mL, the MIC (Staphylococcus aureus) is reported as 6.25 µg/mL and the MIC (Proteus vulgaris) is reported as > 100 µg/mL. The MIC (Enterococcus faecalis) was 6.25 µg/mL.
CCCCCCCCOC(=O)C[C@H](C[N+](C)(C)C)OC(=O)CC(C)C.[Cl-] was tested, and the MIC (Escherichia coli) was > 100 µg/mL, the MIC (Saccharomyces cerevisiae) was > 100 µg/mL and the MIC (Staphylococcus aureus) was 50 µg/mL. The MIC (Aspergillus fumigatus) was > 100 µg/mL, the MIC (Proteus vulgaris) was > 100 µg/mL and the MIC (Mucor mucedo) was > 100 µg/mL. The MIC (Aspergillus niger) was > 100 µg/mL, the MIC (Enterococcus faecalis) was 50 µg/mL and the MIC (Candida albicans) was > 100 µg/mL.
For CCCCCCCCCCCOC(=O)C[C@H](C[N+](C)(C)C)OC(=O)CCCBr.[Cl-], the MIC (Escherichia coli) was 50 µg/mL, the MIC (Saccharomyces cerevisiae) was 3.12 µg/mL and the MIC (Staphylococcus aureus) was 6.25 µg/mL. The MIC (Aspergillus fumigatus) was 12.5 µg/mL, the MIC (Proteus vulgaris) was 100 µg/mL and the MIC (Mucor mucedo) was 25 µg/mL. It also gave an MIC (Aspergillus niger) of 12.5 µg/mL, an MIC (Enterococcus faecalis) of 3.12 µg/mL and an MIC (Candida albicans) of 3.12 µg/mL.
In the case of CCCCCCCCCCCOC(=O)C[C@@H](O)C[N+](C)(C)C.[Cl-], the MIC (Escherichia coli) is reported as > 100 µg/mL, the MIC (Saccharomyces cerevisiae) is reported as > 100 µg/mL and the MIC (Staphylococcus aureus) is reported as 12.5 µg/mL. For the same compound, the MIC (Aspergillus fumigatus) was > 100 µg/mL, the MIC (Proteus vulgaris) was > 100 µg/mL and the MIC (Mucor mucedo) was > 100 µg/mL. The MIC (Aspergillus niger) was > 100 µg/mL, the MIC (Enterococcus faecalis) was 25 µg/mL and the MIC (Candida albicans) was > 100 µg/mL.
In the case of CCCCCCCCCCOC(=O)C[C@H](C[N+](C)(C)C)OC(=O)CC(C)C.[Cl-], the MIC (Escherichia coli) is reported as 50 µg/mL, the MIC (Saccharomyces cerevisiae) is reported as 3.12 µg/mL and the MIC (Staphylococcus aureus) is reported as 12.5 µg/mL. The MIC (Aspergillus fumigatus) was 50 µg/mL, the MIC (Proteus vulgaris) was > 100 µg/mL and the MIC (Mucor mucedo) was 100 µg/mL. It also gave an MIC (Aspergillus niger) of 25 µg/mL, an MIC (Enterococcus faecalis) of 6.25 µg/mL and an MIC (Candida albicans) of 3.12 µg/mL.
For CCCCCCCCCCCCCCCCOC(=O)C[C@@H](O)C[N+](C)(C)C.[Cl-], the MIC (Escherichia coli) was > 100 µg/mL, the MIC (Saccharomyces cerevisiae) was > 100 µg/mL and the MIC (Staphylococcus aureus) was 6.25 µg/mL. For the same compound, the MIC (Aspergillus fumigatus) was 6.25 µg/mL, the MIC (Proteus vulgaris) was > 100 µg/mL and the MIC (Mucor mucedo) was 6.25 µg/mL. For the same compound, the MIC (Aspergillus niger) was 3.12 µg/mL, the MIC (Enterococcus faecalis) was 3.12 µg/mL and the MIC (Candida albicans) was 6.25 µg/mL.
For CCCCCCCCCCCOC(=O)C[C@H](C[N+](C)(C)C)OC(=O)CCC(C)C.[Cl-], the MIC (Escherichia coli) was 25 µg/mL, the MIC (Staphylococcus aureus) was 3.12 µg/mL and the MIC (Proteus vulgaris) was > 100 µg/mL. It also gave an MIC (Enterococcus faecalis) of 1.56 µg/mL.
With CCCCCCCCCCCCCOC(=O)C[C@H](C[N+](C)(C)C)OC(=O)CCCCCCCC.[Cl-] the MIC (Escherichia coli) was > 100 µg/mL, the MIC (Saccharomyces cerevisiae) was 12.5 µg/mL and the MIC (Staphylococcus aureus) was 12.5 µg/mL. The MIC (Aspergillus fumigatus) was 100 µg/mL, the MIC (Proteus vulgaris) was > 100 µg/mL and the MIC (Mucor mucedo) was 50 µg/mL. It also gave an MIC (Aspergillus niger) of 25 µg/mL, an MIC (Enterococcus faecalis) of 6.25 µg/mL and an MIC (Candida albicans) of 12.5 µg/mL.
Compound CCCCCCCCCCCOC(=O)C[C@H](C[N+](C)(C)C)OC(=O)CCCCCC.[Cl-] has an MIC (Escherichia coli) of 25 µg/mL, an MIC (Saccharomyces cerevisiae) of 3.12 µg/mL and an MIC (Staphylococcus aureus) of 3.12 µg/mL. The MIC (Aspergillus fumigatus) was 3.12 µg/mL, the MIC (Proteus vulgaris) was 100 µg/mL and the MIC (Mucor mucedo) was 6.25 µg/mL. It also gave an MIC (Aspergillus niger) of 3.12 µg/mL, an MIC (Enterococcus faecalis) of 1.56 µg/mL and an MIC (Candida albicans) of 3.12 µg/mL.
With CC(C)CC(=O)O[C@H](CC(=O)OCCCCCCCCCCCBr)C[N+](C)(C)C.[Cl-] the MIC (Escherichia coli) was 100 µg/mL, the MIC (Saccharomyces cerevisiae) was > 100 µg/mL and the MIC (Staphylococcus aureus) was 12.5 µg/mL. The MIC (Aspergillus fumigatus) was 25 µg/mL, the MIC (Proteus vulgaris) was 100 µg/mL and the MIC (Mucor mucedo) was 50 µg/mL. The MIC (Aspergillus niger) was 50 µg/mL, the MIC (Enterococcus faecalis) was 6.25 µg/mL and the MIC (Candida albicans) was 6.25 µg/mL.
CCCCCCCCOC(=O)C[C@H](C[N+](C)(C)C)OC(=O)CCCCCCCC.[Cl-] showed an MIC (Escherichia coli) of 25 µg/mL, an MIC (Saccharomyces cerevisiae) of 3.12 µg/mL and an MIC (Staphylococcus aureus) of 3.12 µg/mL. For the same compound, the MIC (Aspergillus fumigatus) was 12.5 µg/mL, the MIC (Proteus vulgaris) was 50 µg/mL and the MIC (Mucor mucedo) was 25 µg/mL. For the same compound, the MIC (Aspergillus niger) was 6.25 µg/mL, the MIC (Enterococcus faecalis) was 3.12 µg/mL and the MIC (Candida albicans) was 3.12 µg/mL.
For CCCCCCCCCCCCOC(=O)C[C@H](C[N+](C)(C)C)OC(=O)CCCCCC.[Cl-], the MIC (Escherichia coli) was > 100 µg/mL, the MIC (Saccharomyces cerevisiae) was 3.12 µg/mL and the MIC (Staphylococcus aureus) was 3.12 µg/mL. For the same compound, the MIC (Aspergillus fumigatus) was 3.12 µg/mL, the MIC (Proteus vulgaris) was > 100 µg/mL and the MIC (Mucor mucedo) was 12.5 µg/mL. For the same compound, the MIC (Aspergillus niger) was 6.25 µg/mL, the MIC (Enterococcus faecalis) was 1.56 µg/mL and the MIC (Candida albicans) was 3.12 µg/mL.
For CCCCCCCCCCC(=O)O[C@H](CC(=O)OCCC(F)(F)C(F)(F)C(F)(F)C(F)(F)C(F)(F)C(F)(F)C(F)(F)C(F)(F)F)C[N+](C)(C)C.[Cl-], the MIC (Escherichia coli) was > 100 µg/mL, the MIC (Saccharomyces cerevisiae) was > 100 µg/mL and the MIC (Staphylococcus aureus) was > 100 µg/mL. For the same compound, the MIC (Aspergillus fumigatus) was > 100 µg/mL, the MIC (Proteus vulgaris) was > 100 µg/mL and the MIC (Mucor mucedo) was > 100 µg/mL. For the same compound, the MIC (Aspergillus niger) was > 100 µg/mL, the MIC (Enterococcus faecalis) was > 100 µg/mL and the MIC (Candida albicans) was > 100 µg/mL.
